Assay results from ChEMBL document CHEMBL2396599, “Design of cell-permeable stapled peptides as HIV-1 integrase inhibitors” (J Med Chem, 2013).
Starred links: 1 amine or outer side, 2 acyl side, 3 side chain; linkers in the order of their positions; H or OH if unused. Positions of bridges follow the written chain, without caps; N, C: chain ends. Non-standard residues stand in square brackets, D forms with d. Residues, ends and D or L forms follow the SMILES beside them. αMeNva(5-ylidene) = C[C@@](CCC=[*:3])(N[*:1])C(=O)[*:2]; X1 = C[C@@](CCCCC=[*:3])(N[*:1])C(=O)[*:2]; X3 = C=CCCCC[C@](C)(N[*:1])C(=O)[*:2]; X2 = C=CC[C@](C)(N[*:1])C(=O)[*:2]; S5 = C=CCCC[C@](C)(N)C(=O)O

Key:
[1] = molecular target: T1, Human immunodeficiency virus type 1 integrase (Human immunodeficiency virus 1, UniProt Q7ZJM1); assay: Inhibition of wild type HIV-1 integrase 3' processing activity after 30 mins
Procedure, shortened: (§1)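 IC₅₀ is the concentration giving 50% inhibition of HIV-1 integrase enzymatic activity, determined separately for 3′-processing and for strand transfer.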

[2] = molecular target: T1, Human immunodeficiency virus type 1 integrase; assay: Inhibition of wild type HIV-1 integrase strand transfer activity after 30 mins; procedure, shortened: as §1
[3] = molecular target: T1, Human immunodeficiency virus type 1 integrase; assay: Inhibition of HIV-1 His6-tagged integrase assessed as inhibition of LEDGF/p75-integrase interaction incubated 30 mins prior to flag-tagged LEDGF/p75 addition measured after 1 hr by AlphaScreen assay
Procedure, shortened: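 IC₅₀ is the concentration giving 50% inhibition of the interaction between LEDGF/p75 and HIV-1 integrase.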

[4] = Therapeutic index, ratio of CC50 for human MT4 cells to EC50 for Human immunodeficiency virus 1; assay type: cell-based; conditions: read-out: Ratio CC50/EC50
Procedure, shortened: (§2)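 Antiviral activity taken as the concentration giving 50% protection of HIV-1-infected MT-4 cells. Cytotoxicity was read as 50% cell death in the same cells. Therapeutic index = CC₅₀/EC₅₀.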

[5] = Cytotoxicity against human MT4 cells by MTT assay; assay type: cell-based
Procedure, shortened: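 CC₅₀ was the concentration causing 50% death of MT-4 cells, in the same cells used for the HIV-1 cytoprotection assay. This value feeds the CC₅₀/EC₅₀ ratio.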

[6] = system: Human immunodeficiency virus 1; assay: Antiviral activity against Human immunodeficiency virus 1 infected in human MT4 cells assessed as inhibition of virus-induced cytopathic effect by MTT assay; assay type: functional, organism-based; conditions: Human immunodeficiency virus 1, MT4; procedure, shortened: as §2
[7] = system: Human immunodeficiency virus; assay: Antiviral activity against AMD3100-resistant Human immunodeficiency virus; assay type: functional, organism-based; conditions: Human immunodeficiency virus 1
MT4 = assay: Cellular uptake in human MT4 cells at 10 to 500 uM after 1 hr by confocal microscopy; assay type: ADME, cell-based; conditions: mt4, 1 h
Procedure, shortened: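 Fluorescein-labelled peptides were incubated with MT-4 cells for 1 h. Confocal z-stacks were taken at 0.3 step, with FITC excited at 488 nm and a cell-membrane dye at 543 nm.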

[8] = Drug uptake in human PANC1 cell nucleus at 40 uM after 1 to 3 hrs by Draq5 staining-based confocal microscopy; assay type: ADME; conditions: panc-1, 40 µM
Procedure, shortened: (§3)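 CEM, HCT116 and Panc-1 cells were treated with the fluorescein-labelled stapled peptide for 3 h. Uptake was imaged by confocal microscopy with Draq5 nuclear staining.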

[9] = Drug uptake in human HCT116 cell nucleus at 40 uM after 1 to 3 hrs by Draq5 staining-based confocal microscopy; assay type: ADME; conditions: hct-116, 40 µM; procedure, shortened: as §3
[10] = Drug uptake in human CEM cell nucleus at 40 uM after 1 to 3 hrs by Draq5 staining-based confocal microscopy; assay type: ADME; conditions: ccrf-cem; procedure, shortened: as §3
[11] = Cellular uptake in human PANC1 cell cytoplasm at 40 uM after 1 to 3 hrs by Draq5 staining-based confocal microscopy; assay type: ADME; conditions: panc-1, 40 µM; procedure, shortened: as §3
[12] = Cellular uptake in human HCT116 cell cytoplasm at 40 uM after 1 to 3 hrs by Draq5 staining-based confocal microscopy; assay type: ADME; conditions: hct-116, 40 µM; procedure, shortened: as §3
[13] = Cellular uptake in human CEM cytoplasm at 40 uM after 1 to 3 hrs by Draq5 staining-based confocal microscopy; assay type: ADME; procedure, shortened: as §3

T1 sequence (Q7ZJM1 whole entry): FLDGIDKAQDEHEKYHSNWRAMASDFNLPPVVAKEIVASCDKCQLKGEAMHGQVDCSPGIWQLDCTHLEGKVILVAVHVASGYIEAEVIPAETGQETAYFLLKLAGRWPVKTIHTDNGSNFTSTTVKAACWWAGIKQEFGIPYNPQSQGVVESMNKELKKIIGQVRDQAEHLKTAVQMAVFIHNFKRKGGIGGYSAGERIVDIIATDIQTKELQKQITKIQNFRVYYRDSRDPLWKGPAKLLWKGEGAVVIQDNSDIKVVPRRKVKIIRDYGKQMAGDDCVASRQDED

Compound | IC50 [1] | IC50 [2] | IC50 [3] | selectivity ratio [4] | CC50 [5] | EC50 [6] | EC50 [7] | Drug uptake (MT4) | Drug uptake [8] | Drug uptake [9] | Drug uptake [10] | Drug uptake [11] | Drug uptake [12] | Drug uptake [13]
C=CCCC[C@](C)(NC(=O)CNC(=O)[C@H](C)NC(=O)[C@H](CC(C)C)NC(=O)[C@](C)(CCCC=C)NC(=O)[C@H](CC(C)C)NC(=O)[C@H](CC(C)C)NC(=O)[C@H](Cc1ccccc1)NC(=O)[C@H](Cc1ccc(O)cc1)NC(=O)[C@H](C)NC(=O)[C@@H](N)[C@@H](C)O)C(=O)N[C@@H](Cc1c[nH]c2ccccc12)C(=O)O (H-TAYFLL[S5]LAG[S5]W-OH) | > 100 µM | > 100 µM |  |  |  |  |  |  |  |  |  |  |  | 
CC(C)C[C@H](NC(=O)[C@H](Cc1ccccc1)NC(=O)[C@H](Cc1ccc(O)cc1)NC(=O)[C@H](C)NC(=O)[C@@H](N)[C@@H](C)O)C(=O)N[C@@H](CC(C)C)C(=O)N[C@@]1(C)CCC/C=C/CCC[C@@](C)(C(=O)N[C@@H](Cc2c[nH]c3ccccc23)C(=O)O)NC(=O)CNC(=O)[C@H](C)NC(=O)[C@H](CC(C)C)NC1=O (H-TAYFLL[S5]LAG[S5]W-OH; staple (E) 7-11) | > 100 µM | > 100 µM |  |  |  |  |  |  |  |  |  |  |  | 
C=CCCC[C@](C)(NC(=O)[C@H](CC(C)C)NC(=O)[C@@H](NC(=O)[C@H](CC(C)C)NC(=O)[C@](C)(CCCC=C)NC(=O)[C@H](Cc1ccccc1)NC(=O)[C@H](Cc1ccc(O)cc1)NC(=O)[C@H](C)NC(=O)[C@@H](N)[C@@H](C)O)[C@@H](C)CC)C(=O)NCC(=O)N[C@@H](CCCNC(=N)N)C(=O)N[C@@H](Cc1c[nH]c2ccccc12)C(=O)O (H-TAYF[S5]LIL[S5]GRW-OH) | 15 µM | 11 µM | > 100 µM | 1.6 | 18 µM | 11 µM |  |  |  |  |  |  |  | 
CC[C@H](C)[C@@H]1NC(=O)[C@H](CC(C)C)NC(=O)[C@@](C)(NC(=O)[C@H](Cc2ccccc2)NC(=O)[C@H](Cc2ccc(O)cc2)NC(=O)[C@H](C)NC(=O)[C@@H](N)[C@@H](C)O)CCC/C=C\CCC[C@@](C)(C(=O)NCC(=O)N[C@@H](CCCNC(=N)N)C(=O)N[C@@H](Cc2c[nH]c3ccccc23)C(=O)O)NC(=O)[C@H](CC(C)C)NC1=O (H-TAYF[S5]LIL[S5]GRW-OH; staple (Z) 5-9) | 22 µM | 25 µM | 5 µM | 8 | 41 µM | 5 µM | 4.3 µM |  |  |  |  |  |  | 
CC(C)C[C@@H]1NC(=O)[C@H](CCCCN)NC(=O)[C@H](CC(C)C)NC(=O)[C@@](C)(NC(=O)[C@H](Cc2ccccc2)NC(=O)[C@H](Cc2ccc(O)cc2)NC(=O)[C@H](C)NC(=O)[C@@H](N)[C@@H](C)O)CCC/C=C\CCC[C@@](C)(C(=O)NCC(=O)N[C@@H](CCCNC(=N)N)C(=O)N[C@@H](Cc2c[nH]c3ccccc23)C(=O)O)NC1=O (H-TAYF[S5]LKL[S5]GRW-OH; staple (Z) 5-9) | 9 µM | 6 µM | 14 µM | 3 | 50 µM | 20 µM |  |  |  |  |  |  |  | 
CC(C)C[C@@H]1NC(=O)[C@H](CCCCN)NC(=O)[C@H](CC(C)C)NC(=O)[C@@](C)(NC(=O)[C@H](Cc2ccccc2)NC(=O)[C@H](Cc2ccc(O)cc2)NC(=O)[C@H](C)NC(=O)[C@@H](N)[C@@H](C)O)CCCC/C=C/CCCC[C@@](C)(C(=O)NCC(=O)N[C@@H](CCCNC(=N)N)C(=O)N[C@@H](Cc2c[nH]c3ccccc23)C(=O)O)NC1=O (H-TAYF[X1]LKL[X1]GRW-OH; staple (E) 5-9) | 48 µM | 44 µM |  |  |  |  |  |  |  |  |  |  |  | 
C=CC[C@](C)(NC(=O)[C@H](CC(C)C)NC(=O)[C@H](CCCCN)NC(=O)[C@H](CC(C)C)NC(=O)[C@](C)(CC=C)NC(=O)[C@H](Cc1ccccc1)NC(=O)[C@H](Cc1ccc(O)cc1)NC(=O)[C@H](C)NC(=O)[C@@H](N)[C@@H](C)O)C(=O)NCC(=O)N[C@@H](CCCNC(=N)N)C(=O)N[C@@H](Cc1c[nH]c2ccccc12)C(=O)O (H-TAYF[X2]LKL[X2]GRW-OH) | > 333 µM | > 111 µM |  |  |  |  |  |  |  |  |  |  |  | 
C=CCCCC[C@](C)(NC(=O)[C@H](CC(C)C)NC(=O)[C@H](CCCCN)NC(=O)[C@H](CC(C)C)NC(=O)[C@](C)(CCCCC=C)NC(=O)[C@H](Cc1ccccc1)NC(=O)[C@H](Cc1ccc(O)cc1)NC(=O)[C@H](C)NC(=O)[C@@H](N)[C@@H](C)O)C(=O)NCC(=O)N[C@@H](CCCNC(=N)N)C(=O)N[C@@H](Cc1c[nH]c2ccccc12)C(=O)O (H-TAYF[X3]LKL[X3]GRW-OH) | 61 µM | 43 µM |  |  |  |  |  |  |  |  |  |  |  | 
CC(C)C[C@@H]1NC(=O)[C@H](CCCCN)NC(=O)[C@H](CC(C)C)NC(=O)[C@@](C)(NC(=O)[C@H](Cc2ccccc2)NC(=O)[C@H](Cc2ccc(O)cc2)NC(=O)[C@H](C)NC(=O)[C@@H](N)[C@@H](C)O)CC/C=C/CC[C@@](C)(C(=O)NCC(=O)N[C@@H](CCCNC(=N)N)C(=O)N[C@@H](Cc2c[nH]c3ccccc23)C(=O)O)NC1=O (H-TAYF[αMeNva(5-ylidene)]LKL[αMeNva(5-ylidene)]GRW-OH; staple (E) 5-9) | 90 µM | 83 µM | 14 µM |  | 40 µM | > 40 µM |  |  |  |  |  |  |  | 
CC(C)C[C@H](NC(=O)[C@H](CCCCN)NC(=O)[C@H](CC(C)C)NC(=O)[C@]1(C)CCC/C=C\CCC[C@](C)(N)C(=O)N[C@@H](C)C(=O)N[C@@H](Cc2ccc(O)cc2)C(=O)N[C@@H](Cc2ccccc2)C(=O)N1)C(=O)N[C@@H](C)C(=O)NCC(=O)N[C@@H](CCCNC(=N)N)C(=O)N[C@@H](Cc1c[nH]c2ccccc12)C(=O)O (H-[S5]AYF[S5]LKLAGRW-OH; staple (Z) 1-5) | 53 µM | 19 µM | > 100 µM | 6 | 25 µM | 4 µM |  |  |  |  |  |  |  | 
CC(C)C[C@H](NC(=O)[C@H](CCCCN)NC(=O)[C@H](CC(C)C)NC(=O)[C@H](CC(C)C)NC(=O)[C@H](Cc1ccccc1)NC(=O)[C@H](Cc1ccc(O)cc1)NC(=O)[C@H](C)NC(=O)[C@@H](NC(=O)c1ccc2c(c1)C(=O)OC21c2ccc(O)cc2Oc2cc(O)ccc21)[C@@H](C)O)C(=O)N[C@@H](C)C(=O)NCC(=O)N[C@@H](CCCNC(=N)N)C(=O)N[C@@H](Cc1c[nH]c2ccccc12)C(=O)O (mixture of isomers) | 17.5 µM | 6.2 µM | 25 µM | 5 | 70 µM | 13 µM |  | Not Active |  |  |  |  |  | 
CC(C)C[C@@H]1NC(=O)[C@H](CCCCN)NC(=O)[C@H](CC(C)C)NC(=O)[C@@](C)(NC(=O)[C@H](Cc2ccccc2)NC(=O)[C@H](Cc2ccc(O)cc2)NC(=O)[C@H](C)NC(=O)[C@@H](NC(=O)c2ccc3c(c2)C(=O)OC32c3ccc(O)cc3Oc3cc(O)ccc32)[C@@H](C)O)CCC/C=C\CCC[C@@](C)(C(=O)NCC(=O)N[C@@H](CCCNC(=N)N)C(=O)N[C@@H](Cc2c[nH]c3ccccc23)C(=O)O)NC1=O (mixture of isomers) | 5 µM | 6 µM | 25 µM | > 11 | > 125 µM | 11 µM |  | Active | Active | Active | Active | Active | Active | Active
